Shown is part of a subset that was picked to be rich in hits.
Dynein transport – inhibitors of GR-EGFP nuclear translocation, primary screen, dynein cargo transport inhibitor project, imaging, high-content, 3617.4 mouse cells | test concentration mostly 20 µM; stimulated with dexamethasone, 1 µM; stronger effect = lower value | z-score, hits read low | AID 1381, 2008 | 220,000 tested, 0.47% active;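 active means plate z-score of nuclear minus cytoplasmic receptor signal below a set negative limit, without overly bright fluorescence or cell loss, cut at about -3.5 in these data, passing the limit was not always enough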;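 further: z-score of nuclear minus cytoplasmic ring GR-EGFP intensity difference per well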
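Buffer or medium: tet-free medium with charcoal-stripped serum / Also added: dexamethasone agonist, 1.0 µM final, for 30 min / Timing: induction 48 h, compound 1 h, agonist 30 min / Measured by: high-content fluorescence imaging after fixation / Read-out: nuclear-to-cytoplasmic GR-EGFP distribution per well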
KCC2 mod – KCC2 cotransporter modulators, thallium flux, primary screen, cell-based, HEK293 KCC2, FluoZin-2 fluorescence, MLSMR | Solute carrier family 12 member 5 (Homo sapiens), Q9H2X9 | KCC2 cells, thallium flux FluoZin-2 fluorescence | B-score of Tl+ flux slope (higher = more flux/activation; lower = inhibition) at 10 µM | 190,000 tested, 2.2% active | AID 1456, 2008;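 active means thallium flux slope and its plate-corrected score both differing from the plate sample mean at a set confidence after two filtering rounds, in either direction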;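 further: slope of fluorescence scaled to starting intensity during 10 to 20 s after thallium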
p-CIP stab down – p/CIP-EGFP fusion destabilizers, primary screen, fluorescence, F442A cells | 290,000 tested, 0.01% active | decrease of EGFP signal, % at 10 µM | 16 h | Q05BA5;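 active means EGFP signal decrease of at least 30% at 10 µM or well 3 SD below plate mean, unless failing retest; inactive means the rest, including hits failing retest or dose response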
V-ATPase pH – regulators of yeast V-ATPase proton pumping, primary screen, pHLuorin cytosolic pH fluorescence | S. cerevisiae | 350,000 tested, 0.37% active | response, % at 10 µM; in the data active means response mostly above about 7.3%, no sharp cut-off; inactive means mostly below about 5.4%; further: actives read high
ABCB6 inh MLPCN – ABCB6 transporter inhibitors, primary screen, K562-ABCB6 cells, flow cytometry, MLPCN library; AID 602162, 2011; 360,000 tested, 0.19% active; K562-ABCB6 porphyrin accumulation, 1 h; stronger effect = lower value; ATP-binding cassette sub-family B member 6 (Homo sapiens), Q9NP58; fluorescence ratio to DMSO, % at 10 µM;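 active means fluorescence ratio to DMSO below 75%, the collection mean minus 3 SD; inconclusive means too few cells collected in the well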;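 further: signal is porphyrin accumulated inside mitochondria; lower ratio means ABCB6 inhibition with less porphyrin fluorescence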
KCC2 sec1 – KCC2 modulators in sodium-free buffer, confirmation, cell-based, HEK293 KCC2, thallium flux, secondary assay; AID 1713, 2009; 3,700 tested, 15% active; normalised thallium flux (F/F0 slope) at 10 µM; shares compounds with KCC2 mod; FluoZin2 fluorescence; stronger effect = higher value;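 active means thallium flux slope above the same plate's solvent-only control mean plus 3 SD; inconclusive means the two replicate wells disagree; inactive means no significant difference from solvent-only control wells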
KCC2 bumet counter – thallium flux persisting under bumetanide in KCC2 cells, confirmation, counter-screen for KCC2 modulator project, cell-based, HEK293 KCC2, FluoZin2, secondary assay 3 | normalized thallium flux at 10 µM | HEK293-KCC2 + bumetanide/ouabain; stronger effect = higher value | 3,700 tested, 49% active | shares compounds with KCC2 mod;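 active means thallium entry rate above the same plate's blocked-transporter control wells by more than 3 SD; inconclusive means the two repeat wells disagree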;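 further: raw slope of fluorescence over initial fluorescence between 10 and 20 s after thallium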
KCC2 sec2 – KCC2 modulators without ouabain present, confirmation, cell-based, HEK293 KCC2, thallium flux, FluoZin2, secondary assay 2. normalized thallium flux at 10 µM. thallium flux FluoZin2 fluorescence; actives lie on both sides; F/F0 rise rate, 10–20 s post-thallium. AID 1715, 2009. 3,700 tested, 23% active. shares compounds with KCC2 mod;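 active means thallium flux slope more than 3 SD above or below the plate's solvent-only control mean, mostly below; inconclusive means the two repeat wells disagreed; inactive means no significant shift from solvent-only controls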
HEK counter1 – thallium flux modulation in parental HEK cells, confirmation, counter-screen for KCC2 modulator project, cell-based, counterscreen 1. shares compounds with KCC2 mod. HEK293 parental cells, thallium flux FluoZin2, ouabain; baseline-ratio fluorescence slope, 10–20 s after thallium. thallium flux rate (normalised fluorescence) at 10 µM. 3,700 tested, 46% active. AID 1716, 2009;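 active means thallium flux rate significantly above the same plate's solvent-only control wells, beyond their mean plus 3 SD; inconclusive means the two replicate wells gave conflicting results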
KCC2 ouabain – KCC2 inhibitors and activators, ouabain retest, confirmation, HEK-KCC2 cells; raw Tl+ flux slope (below DMSO = inhibition, above = activation) at 10 µM; HEK293-KCC2, thallium flux FluoZin2 fluorescence; bidirectional: low = inhibitor, high = activator; AID 1717, 2009; shares compounds with KCC2 mod; 3,700 tested, 48% active;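 active means thallium flux slope beyond 3 SD from same-plate DMSO control mean in most replicates, usually higher, sometimes lower; inconclusive means repeat tests gave conflicting results; inactive means no significant difference from controls in most replicates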;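 further: slope of initial-normalized fluorescence between seconds 10 and 20 after thallium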
HEK293 Tl flux2 – native HEK Tl+ uptake effects, second counter-screen – HEK cells, counterscreen 2, counter-screen for KCC2 modulator project, confirmation; shares compounds with KCC2 mod; HEK293 parental, thallium flux FluoZin-2 fluorescence slope; thallium flux slope at 10 µM; 3,700 tested, 33% active;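 active means thallium flux slope above the same plate's solvent-control mean plus 3 SD in both duplicate wells; inconclusive means duplicate wells that disagreed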;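 further: run without ouabain in cells lacking the KCC2 cotransporter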
Hits are given with their value.

For CN(NS(=O)(=O)c1ccc(Cl)cc1)c1nc(C(F)(F)F)nc2ccccc12 the results were Dynein transport inactive, KCC2 mod -2.9, p-CIP stab down inactive, V-ATPase pH inactive, ABCB6 inh MLPCN inactive, KCC2 sec1 inactive, KCC2 bumet counter inactive, KCC2 sec2 inactive, HEK counter1 inconclusive, KCC2 ouabain inactive and HEK293 Tl flux2 inactive.
Screening COc1ccc(CNC(=O)c2csnn2)cc1 returned Dynein transport inactive, p-CIP stab down inactive, V-ATPase pH inactive and ABCB6 inh MLPCN inactive.
`Cn1ccn(CCCCCCn2ccn(C)c2=S)c1=S` gave V-ATPase pH inactive and ABCB6 inh MLPCN inactive.
`Cc1cc(-c2n[nH]c(=S)n2/N=C/c2ccc(C)s2)n[nH]1` gave Dynein transport inactive, KCC2 mod inactive, p-CIP stab down inactive, V-ATPase pH inactive and ABCB6 inh MLPCN inactive.
COc1cc(C(C(=O)NC(C)(C)C)N(Cc2ccccc2)C(=O)c2cnccn2)cc(OC)c1OC (stereo not given) was read as Dynein transport inactive, KCC2 mod inactive, p-CIP stab down inactive, V-ATPase pH inactive and ABCB6 inh MLPCN inactive.
For O=C(CNC(=O)c1cccs1)NC1=NCCS1 the results were Dynein transport inactive, KCC2 mod 2.9, p-CIP stab down inactive, V-ATPase pH inactive, ABCB6 inh MLPCN inactive, KCC2 sec1 inactive, KCC2 bumet counter inactive, KCC2 sec2 inactive, HEK counter1 inactive, KCC2 ouabain inactive and HEK293 Tl flux2 inactive.
`COC(=O)c1ccccc1NC(=O)C1COc2ccccc2O1` (stereo not given) gave Dynein transport inactive, KCC2 mod inactive, p-CIP stab down inactive, V-ATPase pH inactive and ABCB6 inh MLPCN inactive.
For CCOc1ccccc1NC(=O)NC1(C(=O)NCc2cccnc2)CCCCC1 the results were p-CIP stab down inactive, V-ATPase pH inactive and ABCB6 inh MLPCN inactive.
`S=C(Nc1ccccc1)Nc1ccccc1-n1cccc1` gave Dynein transport inactive, KCC2 mod 8.5, p-CIP stab down inactive, V-ATPase pH inactive, ABCB6 inh MLPCN inactive, KCC2 sec1 0.014, KCC2 bumet counter 0.05, KCC2 sec2 inactive, HEK counter1 0.017, KCC2 ouabain inconclusive and HEK293 Tl flux2 0.016.
`O=C(CSc1nnc(-c2cc3ccccc3cc2O)n1Cc1ccco1)c1ccc(F)cc1` gave Dynein transport inactive, KCC2 mod inactive, p-CIP stab down inactive, V-ATPase pH inactive and ABCB6 inh MLPCN inactive.
Cc1ccc(S(=O)(=O)CCC(=O)NCc2ccco2)cc1 was read as Dynein transport inactive, KCC2 mod inactive, p-CIP stab down inactive, V-ATPase pH inactive and ABCB6 inh MLPCN inactive.
`CCOC(=O)c1c(NS(C)(=O)=O)sc2c1CCC(C)C2` (stereo not given) gave Dynein transport inactive, KCC2 mod 22.6, p-CIP stab down inactive, V-ATPase pH inactive, ABCB6 inh MLPCN inactive, KCC2 sec1 0.0197, KCC2 bumet counter 0.0586, KCC2 sec2 inactive, HEK counter1 0.0275, KCC2 ouabain 0.0524 and HEK293 Tl flux2 0.0136.
For CCSc1nc2c(sc3ccccc32)c(=O)n1C(C)C the results were Dynein transport inactive, KCC2 mod 24, p-CIP stab down inactive, V-ATPase pH inactive, ABCB6 inh MLPCN inactive, KCC2 sec1 0.038, KCC2 bumet counter 0.12, KCC2 sec2 0.042, HEK counter1 0.055, KCC2 ouabain 0.054 and HEK293 Tl flux2 0.021.
`O=C(COC(=O)c1nc(Cl)ccc1Cl)c1ccc(Cl)s1` gave Dynein transport inactive, KCC2 mod inactive, p-CIP stab down inactive, V-ATPase pH inactive and ABCB6 inh MLPCN inactive.
CC(C)C[C@H]1CN([C@@H](Cc2ccccc2)CN2CCC[C@@H]2CN2C(=O)C(=O)NC[C@@H]2Cc2ccccc2)C(=O)C(=O)N1CCc1ccccc1 was read as ABCB6 inh MLPCN inactive.
Screening C(=N\Nc1nc(-c2ccccc2)cs1)/c1cccnc1 returned Dynein transport inactive, KCC2 mod -3.6, p-CIP stab down inactive, V-ATPase pH inactive, ABCB6 inh MLPCN inactive, KCC2 sec1 inactive, KCC2 bumet counter inactive, KCC2 sec2 0.025, HEK counter1 inactive, KCC2 ouabain 0.016 and HEK293 Tl flux2 inactive.
N#Cc1nc(-c2ccco2)oc1N1CCC(Cc2ccccc2)CC1 was read as Dynein transport inactive, p-CIP stab down inactive, V-ATPase pH inactive, ABCB6 inh MLPCN inactive, KCC2 sec1 inactive, KCC2 bumet counter inactive, KCC2 sec2 0.0251, HEK counter1 inactive, KCC2 ouabain inconclusive and HEK293 Tl flux2 inactive.
CC(C)COC(=S)Nc1ccccc1 was read as Dynein transport inactive, KCC2 mod 9.3, p-CIP stab down inactive, V-ATPase pH inactive, ABCB6 inh MLPCN inactive, KCC2 sec1 inactive, KCC2 bumet counter 0.0101, KCC2 sec2 inactive, HEK counter1 0.0101, KCC2 ouabain inconclusive and HEK293 Tl flux2 inconclusive.
Screening O=C(COC(=O)c1ccc(Br)c(S(=O)(=O)N2CCOCC2)c1)NCCc1ccccc1 returned V-ATPase pH inactive and ABCB6 inh MLPCN inactive.
`COc1ccc(-c2csc(NC(=S)NC(=O)c3ccco3)n2)cc1` gave Dynein transport inactive, p-CIP stab down inactive, V-ATPase pH inactive, ABCB6 inh MLPCN inactive, KCC2 sec1 inactive, KCC2 bumet counter 0.016, KCC2 sec2 0.043, HEK counter1 0.024, KCC2 ouabain 0.028 and HEK293 Tl flux2 0.023.
